MEKK3 PB1 HTS – modulators of MEKK3-MEK5 PB1 binding, primary screen, biochemical, wildtype MEKK3, multiplex bead flow cytometry, Alexa488-MEK5 | AID 1529, 2009 | bead-based flow cytometry, Alexa488-MEK5 binding to MEKK3; actives lie on both sides; 0 = blocked by unlabeled MEK5, 100 = vehicle | hit rate 1.4% among 290,000 | Mitogen-activated protein kinase kinase kinase 3 (Homo sapiens), Q99759 | binding response (% of control), % at 10 µM;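 active = binding response more than 3 SD above or below the average of its plate-row segment, actives on both sides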;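 also: Alexa488 bead fluorescence after subtracting the streptavidin-only scavenger bead signal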
STK33 kinase inh – inhibitors of purified STK33 kinase, primary screen, biochemical, ADP-Glo luminescence, homogeneous, cell-free; AID 2661, 2010; MBP phosphorylation; Serine/threonine-protein kinase 33 (Homo sapiens), Q9BYT3; inhibition, % at 10 µM; hit rate 0.073% among 320,000;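 active = inhibition at or above 25%, using the most active replicate where run in duplicate; inactive = inhibition below 25%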
GSK3 alpha inh – blockers of GSK3A enzyme activity – biochemical, luminescence, cell-free homogeneous, HTS, primary screen | GSK-3 alpha kinase, ADP-Glo luminescence, 60 min | inhibition, % at 10 µM | hit rate 0.1% among 320,000 | AID 2650, 2010;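 active = more than half of replicates show inhibition above 20%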;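 also: GST-tagged GSK-3 alpha with peptide substrate and 25 µM ATP; 0% = DMSO neutral wells and 100% = GW8510 positive control wells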
GSK3B inh – human GSK3beta kinase inhibitors, primary screen, biochemical, cell-free homogeneous, HTS | AID 2097, 2009 | GST-GSK3beta kinase, ADP-Glo luminescence, 60 min; hits give low values | Glycogen synthase kinase-3 beta (Homo sapiens), P49841 | activity score (negative = inhibition), % at 10 µM | hit rate 0.038% among 300,000;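 active = more than half of replicate wells score below -50%, meaning over 50% inhibition versus plate controls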;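 also: 0% = median DMSO wells and -100% = median GW8510 positive control wells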
Target sequence (P49841 whole entry, looked up): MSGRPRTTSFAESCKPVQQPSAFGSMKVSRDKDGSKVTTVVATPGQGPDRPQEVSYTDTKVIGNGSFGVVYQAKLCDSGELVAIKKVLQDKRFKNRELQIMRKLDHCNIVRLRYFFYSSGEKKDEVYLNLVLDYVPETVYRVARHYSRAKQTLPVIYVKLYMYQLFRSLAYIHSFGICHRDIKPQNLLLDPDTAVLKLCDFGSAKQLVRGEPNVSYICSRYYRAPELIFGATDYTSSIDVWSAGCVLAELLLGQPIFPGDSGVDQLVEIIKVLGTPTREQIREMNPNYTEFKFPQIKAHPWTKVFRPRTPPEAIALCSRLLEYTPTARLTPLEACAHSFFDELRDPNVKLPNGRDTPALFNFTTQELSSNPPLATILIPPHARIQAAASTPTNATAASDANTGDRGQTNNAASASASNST
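Test system – GST-tagged human GSK3beta kinase, cell-free · Incubation – 60 min enzyme reaction, room temperature · Signal – ADP-Glo luminescence · Also added – peptide substrate and ATP at 25 µM · Controls – DMSO neutral wells and GW8510 at 20 µM as positive · Buffer or medium – Tris/MgCl2 kinase buffer · Measure – Luminescence-derived activity versus plate DMSO and GW8510 wells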
MEKK2 mut-MEK5 – MEK5 binding signal on mutant MEKK2 PB1, primary screen, biochemical, multiplex bead flow cytometry, Alexa488-MEK5; AID 1530, 2009; Alexa488-MEK5 binding to MEKK2 mutant; hit rate 0.35% among 290,000; percent response, % at 10 µM; in the data active = percent response above about 24%, passing the limit was not always enough
MEKK2 WT-MEK5 – modulators of MEK5 binding to wildtype MEKK2, primary screen, biochemical, multiplex bead flow cytometry, Alexa488-MEK5. Mitogen-activated protein kinase kinase kinase 2 (Homo sapiens), Q9Y2U5. Alexa488-MEK5 binding to MEKK2 WT; actives lie on both sides. binding response (% of control), % at 10 µM. hit rate 1.1% among 290,000. AID 1531, 2009; in the data active = binding response below about 67% or above about 130%
MEKK2wt confirm – modulators of MEK5 binding to wildtype MEKK2, confirmation, biochemical, single concentration, multiplex bead flow cytometry. shares compounds with MEKK3 PB1 HTS. Alexa488-MEK5 binding to MEKK2 WT; actives lie on both sides. binding response (% of control), % at 10 µM. hit rate 2.4% among 5,900. AID 1892, 2009; in the data active = binding response below about 16% or above about 210%; inactive = in between
MEKK2mut confirm – mutant MEKK2 PB1-MEK5 binding signal retest – biochemical, single concentration, multiplex bead flow cytometry, confirmation | shares compounds with MEKK3 PB1 HTS | Alexa488-MEK5 binding to MEKK2 mutant | percent response, % at 10 µM | hit rate 2% among 5,900 | AID 1893, 2009; in the data active = percent response mostly above about 71%, no sharp cut-off; inactive = mostly below about 38%;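 also: higher means compound restores mutant binding toward wildtype level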
MEKK3 confirm – MEKK3 wild-type PB1 binding to MEK5, inhibitors, confirmation, biochemical, bead multiplex flow cytometry, single concentration, wildtype. shares compounds with MEKK3 PB1 HTS. Alexa488-MEK5 binding to MEKK3; hits give low values. binding response (% of control), % at 10 µM. hit rate 1.8% among 5,900. AID 1894, 2009;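 active = binding response below 72% of control, or above a set upper limit, though filed actives all read lower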;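 also: 100% = DMSO only wells and 0% = binding blocked by excess unlabeled MEK5; lower values mean stronger disruption of MEK5 binding to MEKK3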
Active calls of the source: *; [ ] = remark or other dose. Sampled rows, rich in hits. Any-hit rate of the full collection: about 2.1%.

O=C(N/N=C/c1cccnc1)C(O)c1ccccc1 (stereo not given) was read as MEKK3 PB1 HTS 146.0*, STK33 kinase inh -1.1, GSK3 alpha inh -2.0, GSK3B inh 1.3, MEKK2 mut-MEK5 1.0, MEKK2 WT-MEK5 110.0, MEKK2wt confirm 106.0, MEKK2mut confirm 4.0 and MEKK3 confirm 107.0.
`COc1ccc(C2c3ccsc3CCN2C(=O)C(C)(C)C)cc1` (stereo not given) gave MEKK3 PB1 HTS 95.0, STK33 kinase inh -1.0, GSK3 alpha inh -2.9, GSK3B inh -2.7, MEKK2 mut-MEK5 -19.0 and MEKK2 WT-MEK5 95.0.
For Cc1cc(C)cc(OCC(=O)OCC(=O)N(C)CC(=O)Nc2ccc(F)cc2)c1 the results were STK33 kinase inh -1.1, GSK3 alpha inh -1.6 and GSK3B inh 0.6.
For O=C(Cc1c[nH]c2ccccc12)NCc1cccs1 the results were MEKK3 PB1 HTS 136.0*, STK33 kinase inh 0.0, GSK3 alpha inh -2.3, GSK3B inh -2.9, MEKK2 mut-MEK5 0.0, MEKK2 WT-MEK5 108.0, MEKK2wt confirm 95.0, MEKK2mut confirm -13.0 and MEKK3 confirm 96.0.
Screening Cc1ccc(NC(=O)c2sccc2C)nc1 returned MEKK3 PB1 HTS 101.0, STK33 kinase inh -0.6, GSK3 alpha inh 0.4, GSK3B inh 1.9, MEKK2 mut-MEK5 11.0 and MEKK2 WT-MEK5 104.0.
Screening COc1ccc(S(=O)(=O)NC(C)C(=O)NCCN2CCOCC2)cc1Cl (stereo not given) returned MEKK3 PB1 HTS 103.0, STK33 kinase inh -1.6, GSK3 alpha inh -3.5, GSK3B inh 7.1, MEKK2 mut-MEK5 -4.0 and MEKK2 WT-MEK5 93.0.
`CCN(CC)CCNC(=O)c1ccc2c(=O)n(CCc3ccccc3)c(=O)[nH]c2c1` gave MEKK3 PB1 HTS 125.0*, STK33 kinase inh -0.4, GSK3 alpha inh -3.2, GSK3B inh 0.2, MEKK2 mut-MEK5 13.0, MEKK2 WT-MEK5 135.0*, MEKK2wt confirm 107.0, MEKK2mut confirm 5.0 and MEKK3 confirm 101.0.
For CCN(CC)c1ccc(C=N/C(C#N)=C(\N)C#N)cc1 the results were MEKK3 PB1 HTS 1.0*[inhibitor], STK33 kinase inh -0.1, GSK3 alpha inh -3.1, GSK3B inh -3.6, MEKK2 mut-MEK5 -10.0, MEKK2wt confirm 83.0, MEKK2mut confirm -9.0 and MEKK3 confirm 85.0.
`CCOC(=O)CSc1ccc2ccccc2n1` gave MEKK3 PB1 HTS 87.0, STK33 kinase inh -1.7, GSK3 alpha inh -3.6, GSK3B inh -0.8, MEKK2 mut-MEK5 -7.0 and MEKK2 WT-MEK5 95.0.
O=C(CN1N=C(c2ccccc2)CCC1=O)NCc1ccccc1 was read as MEKK3 PB1 HTS 79.0, STK33 kinase inh -1.0, GSK3 alpha inh -3.0, GSK3B inh -9.4, MEKK2 mut-MEK5 -17.0 and MEKK2 WT-MEK5 72.0.
Screening CSc1scc2c1-c1nc(SCC(=O)C(C)(C)C)ncc1CC2 returned MEKK3 PB1 HTS 66.0*[inhibitor], STK33 kinase inh -0.4, GSK3 alpha inh 1.6, GSK3B inh -2.8, MEKK2 mut-MEK5 -34.0, MEKK2 WT-MEK5 68.0, MEKK2wt confirm 102.0, MEKK2mut confirm 1.0 and MEKK3 confirm 105.0.
`Cc1ccc2c(Cl)cc(Cl)c(OCC(=O)O)c2n1` gave MEKK3 PB1 HTS 129.0*, STK33 kinase inh -1.5, GSK3 alpha inh -3.1, GSK3B inh -0.5, MEKK2 mut-MEK5 1.0, MEKK2 WT-MEK5 113.0, MEKK2wt confirm 95.0, MEKK2mut confirm -3.0 and MEKK3 confirm 95.0.
`NCC(O)COCCC12CC3CC(CC(C3)C1)C2` (stereo not given) gave MEKK3 PB1 HTS 105.0, STK33 kinase inh -1.7, GSK3 alpha inh 1.1, GSK3B inh -7.0, MEKK2 mut-MEK5 17.0 and MEKK2 WT-MEK5 120.0.
CS(=O)(=O)N(CCCC(=O)N1CCCCCC1)c1cccc(Cl)c1 was read as MEKK3 PB1 HTS 119.0, STK33 kinase inh 0.9, GSK3 alpha inh 0.7, GSK3B inh -1.4, MEKK2 mut-MEK5 37.0*, MEKK2 WT-MEK5 122.0, MEKK2wt confirm 102.0, MEKK2mut confirm -3.0 and MEKK3 confirm 100.0.
COc1cccc(-n2c(C)nn(C)c2=O)c1 was read as MEKK3 PB1 HTS 104.0, STK33 kinase inh 0.2, GSK3B inh 2.7, MEKK2 mut-MEK5 3.0 and MEKK2 WT-MEK5 102.0.
COc1cc2c3nnc(-c4ccccc4)c-3cn(Cc3ccccc3F)c2cc1OC was read as MEKK3 PB1 HTS 96.0, STK33 kinase inh -0.4, GSK3 alpha inh 1.3, GSK3B inh 0.8, MEKK2 mut-MEK5 26.0, MEKK2 WT-MEK5 153.0*, MEKK2wt confirm 132.0, MEKK2mut confirm 13.0 and MEKK3 confirm 99.0.
Cn1cc([N+](=O)[O-])c(C(=O)N/N=C/c2cc3c(cc2Br)OCO3)n1 was read as MEKK3 PB1 HTS 96.0, STK33 kinase inh 1.2, GSK3 alpha inh 2.4, GSK3B inh -10.9, MEKK2 mut-MEK5 -6.0 and MEKK2 WT-MEK5 94.0.
For Cc1nnc(SCC(=O)Nc2ccc3c(c2)OCO3)s1 the results were MEKK3 PB1 HTS 98.0, GSK3B inh 4.4, MEKK2 mut-MEK5 -8.0 and MEKK2 WT-MEK5 100.0.
For CCCN1CCN(CCCNC(=O)c2cc3c(s2)-c2ccccc2OC3)CC1 the results were MEKK3 PB1 HTS 102.0, STK33 kinase inh 0.4, GSK3 alpha inh 7.4, GSK3B inh -1.1, MEKK2 mut-MEK5 8.0 and MEKK2 WT-MEK5 120.0.
`O=C(c1cc(-c2ccccc2)nc2ccccc12)N1CCCC1` gave MEKK3 PB1 HTS 103.0, STK33 kinase inh 0.5, GSK3 alpha inh -4.7, GSK3B inh 0.8, MEKK2 mut-MEK5 -3.0 and MEKK2 WT-MEK5 102.0.

Screens from PubChem.
